ChEMBL document CHEMBL1811853, “Design and evaluation of 3-aminopyrazolopyridinone kinase inhibitors inspired by the natural product indirubin” (Bioorg Med Chem, 2011)

Key:
[1] = target: Glycogen synthase kinase-3 beta (Homo sapiens) (UniProt P49841); experiment: Inhibition of GSK3B at 30 uM by microfluidic mobility shift assay
Procedure, shortened: (§1)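 Single-concentration screen, singlicate, 30 uM final (diluted from 1 mM DMSO solutions), fluorescently tagged peptide substrate appropriate to each kinase, ATP at apparent Km for each protein. Phosphorylated and unphosphorylated peptides separated electrophoretically; conversion is the phosphorylated peak area over the sum of both peaks. No-inhibitor and no-ATP controls; H89 reference on each plate.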

[2] = target: RAC-alpha serine/threonine-protein kinase (Homo sapiens) (UniProt P31749); experiment: Inhibition of AKT1 at 30 uM by microfluidic mobility shift assay; procedure, shortened: as §1
RAC-alpha serine/threonine-protein kinase (Homo sapiens), sequence (P31749 whole entry): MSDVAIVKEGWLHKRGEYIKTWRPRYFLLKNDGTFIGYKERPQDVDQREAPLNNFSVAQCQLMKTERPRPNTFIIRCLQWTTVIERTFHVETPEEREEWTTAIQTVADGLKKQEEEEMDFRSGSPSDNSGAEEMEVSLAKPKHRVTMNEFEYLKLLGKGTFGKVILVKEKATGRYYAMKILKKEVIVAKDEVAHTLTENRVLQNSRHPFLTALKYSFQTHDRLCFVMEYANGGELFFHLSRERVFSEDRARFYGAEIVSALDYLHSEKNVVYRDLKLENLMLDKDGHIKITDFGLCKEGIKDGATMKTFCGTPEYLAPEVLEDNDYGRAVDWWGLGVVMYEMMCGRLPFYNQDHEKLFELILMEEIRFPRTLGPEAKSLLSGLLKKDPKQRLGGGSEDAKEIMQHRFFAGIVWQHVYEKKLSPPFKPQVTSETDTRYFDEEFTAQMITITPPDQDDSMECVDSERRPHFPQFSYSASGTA

[3] = target: Insulin receptor (Homo sapiens) (UniProt P06213); experiment: Inhibition of INSR at 30 uM by microfluidic mobility shift assay; procedure, shortened: as §1
[4] = target: Tyrosine-protein kinase ABL1 (Homo sapiens, UniProt P00519); experiment: Inhibition of ABL at 30 uM by microfluidic mobility shift assay; procedure, shortened: as §1
Tyrosine-protein kinase ABL1, sequence (P00519 whole entry): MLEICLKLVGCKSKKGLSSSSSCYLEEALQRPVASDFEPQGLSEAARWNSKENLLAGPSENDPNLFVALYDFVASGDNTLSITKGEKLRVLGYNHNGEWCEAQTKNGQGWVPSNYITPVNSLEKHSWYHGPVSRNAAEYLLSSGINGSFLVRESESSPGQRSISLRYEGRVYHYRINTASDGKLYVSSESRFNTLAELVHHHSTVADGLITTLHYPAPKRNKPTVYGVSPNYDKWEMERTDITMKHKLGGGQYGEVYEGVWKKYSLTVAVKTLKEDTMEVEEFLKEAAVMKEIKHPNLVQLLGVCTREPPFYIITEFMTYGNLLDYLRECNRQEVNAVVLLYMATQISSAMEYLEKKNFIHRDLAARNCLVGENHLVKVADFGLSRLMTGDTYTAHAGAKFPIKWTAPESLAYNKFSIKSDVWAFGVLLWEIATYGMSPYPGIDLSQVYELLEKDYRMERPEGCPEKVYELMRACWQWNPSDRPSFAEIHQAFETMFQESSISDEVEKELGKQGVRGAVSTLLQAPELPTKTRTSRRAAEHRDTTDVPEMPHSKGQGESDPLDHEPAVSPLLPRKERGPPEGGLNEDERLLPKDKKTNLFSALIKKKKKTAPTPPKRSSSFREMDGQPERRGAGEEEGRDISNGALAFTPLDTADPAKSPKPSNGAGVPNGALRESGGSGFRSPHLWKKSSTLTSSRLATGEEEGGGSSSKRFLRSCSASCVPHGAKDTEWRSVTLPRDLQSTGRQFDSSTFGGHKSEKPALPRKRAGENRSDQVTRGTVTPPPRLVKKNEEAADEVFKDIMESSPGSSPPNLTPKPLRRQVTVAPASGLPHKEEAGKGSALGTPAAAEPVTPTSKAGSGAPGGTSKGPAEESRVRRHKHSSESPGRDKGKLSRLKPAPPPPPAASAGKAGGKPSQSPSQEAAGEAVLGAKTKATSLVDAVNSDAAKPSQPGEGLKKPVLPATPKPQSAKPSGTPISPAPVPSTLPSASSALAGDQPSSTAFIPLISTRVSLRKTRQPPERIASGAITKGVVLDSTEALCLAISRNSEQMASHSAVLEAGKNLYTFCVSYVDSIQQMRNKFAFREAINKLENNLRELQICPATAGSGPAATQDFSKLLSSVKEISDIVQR

[5] = target: Mitogen-activated protein kinase 1 (Homo sapiens) (UniProt P28482); experiment: Inhibition of ERK2 at 30 uM by microfluidic mobility shift assay; procedure, shortened: as §1
[6] = target: MAP kinase-activated protein kinase 2 (Homo sapiens, UniProt P49137); experiment: Inhibition of MAPKAPK2 at 30 uM by microfluidic mobility shift assay; procedure, shortened: as §1
[7] = Inhibition of PKA at 30 uM by microfluidic mobility shift assay; procedure, shortened: as §1
[8] = target: Mitogen-activated protein kinase 14 (Homo sapiens, UniProt Q16539); experiment: Inhibition of p38alpha at 30 uM by microfluidic mobility shift assay; procedure, shortened: as §1
Mitogen-activated protein kinase 14, sequence (Q16539 whole entry): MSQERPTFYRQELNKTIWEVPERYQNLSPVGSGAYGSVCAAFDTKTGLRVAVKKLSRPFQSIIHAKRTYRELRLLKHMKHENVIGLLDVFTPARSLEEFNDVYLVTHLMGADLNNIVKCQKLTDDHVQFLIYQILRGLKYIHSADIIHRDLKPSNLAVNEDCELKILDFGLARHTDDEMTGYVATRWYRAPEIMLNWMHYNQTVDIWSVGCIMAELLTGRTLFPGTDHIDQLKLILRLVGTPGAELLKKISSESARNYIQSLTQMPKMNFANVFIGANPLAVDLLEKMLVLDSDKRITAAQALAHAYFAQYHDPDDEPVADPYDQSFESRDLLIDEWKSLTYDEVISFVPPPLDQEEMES

[9] = target: Mitogen-activated protein kinase 3 (Homo sapiens) (UniProt P27361); experiment: Inhibition of ERK1 at 30 uM by microfluidic mobility shift assay; procedure, shortened: as §1
[10] = target: Tyrosine-protein kinase Lck (Homo sapiens, UniProt P06239); experiment: Inhibition of LCK at 30 uM by microfluidic mobility shift assay; procedure, shortened: as §1
[11] = target: T1, MAP kinase-activated protein kinase 5 (Homo sapiens) (UniProt Q8IW41); experiment: Inhibition of PRAK1 at 30 uM by microfluidic mobility shift assay; procedure, shortened: as §1
T1 sequence (whole entry): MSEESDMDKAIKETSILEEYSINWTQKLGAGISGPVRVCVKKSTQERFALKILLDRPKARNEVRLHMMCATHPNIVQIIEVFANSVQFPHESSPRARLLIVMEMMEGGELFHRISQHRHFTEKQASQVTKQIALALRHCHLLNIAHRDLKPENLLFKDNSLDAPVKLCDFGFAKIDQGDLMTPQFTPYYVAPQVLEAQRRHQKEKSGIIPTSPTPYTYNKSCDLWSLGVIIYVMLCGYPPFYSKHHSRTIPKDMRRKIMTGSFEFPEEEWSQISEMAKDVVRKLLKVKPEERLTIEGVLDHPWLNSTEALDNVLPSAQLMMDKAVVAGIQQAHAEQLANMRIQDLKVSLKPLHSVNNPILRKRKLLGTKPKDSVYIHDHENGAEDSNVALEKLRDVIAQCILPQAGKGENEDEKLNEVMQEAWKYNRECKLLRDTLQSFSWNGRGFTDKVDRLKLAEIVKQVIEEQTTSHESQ

[12] = target: T2, Serine/threonine-protein kinase D2 (Homo sapiens) (UniProt Q9BZL6); experiment: Inhibition of PKD2 at 30 uM by microfluidic mobility shift assay; procedure, shortened: as §1
T2 sequence (whole entry): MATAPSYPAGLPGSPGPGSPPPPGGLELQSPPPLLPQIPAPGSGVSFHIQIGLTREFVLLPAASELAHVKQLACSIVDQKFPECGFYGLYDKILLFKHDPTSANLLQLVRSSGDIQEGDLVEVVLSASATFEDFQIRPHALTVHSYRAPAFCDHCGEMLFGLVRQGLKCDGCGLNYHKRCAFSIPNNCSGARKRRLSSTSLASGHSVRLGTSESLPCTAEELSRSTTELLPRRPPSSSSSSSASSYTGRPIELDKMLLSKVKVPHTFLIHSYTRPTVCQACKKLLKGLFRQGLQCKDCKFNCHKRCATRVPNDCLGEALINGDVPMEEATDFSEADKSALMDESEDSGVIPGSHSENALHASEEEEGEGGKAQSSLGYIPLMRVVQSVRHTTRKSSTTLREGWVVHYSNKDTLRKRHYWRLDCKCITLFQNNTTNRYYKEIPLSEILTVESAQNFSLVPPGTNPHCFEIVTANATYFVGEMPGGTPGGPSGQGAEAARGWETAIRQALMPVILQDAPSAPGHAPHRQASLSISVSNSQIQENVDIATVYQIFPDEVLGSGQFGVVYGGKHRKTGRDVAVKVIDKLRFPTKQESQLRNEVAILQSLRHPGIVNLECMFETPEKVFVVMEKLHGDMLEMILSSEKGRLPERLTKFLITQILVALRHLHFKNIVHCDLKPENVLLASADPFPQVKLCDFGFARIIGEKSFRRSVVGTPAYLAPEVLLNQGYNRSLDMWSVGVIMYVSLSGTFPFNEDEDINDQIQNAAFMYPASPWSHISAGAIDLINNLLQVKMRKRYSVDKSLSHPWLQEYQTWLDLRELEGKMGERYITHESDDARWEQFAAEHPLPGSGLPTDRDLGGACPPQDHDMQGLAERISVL

[13] = target: Ribosomal protein S6 kinase alpha-1 (Homo sapiens) (UniProt Q15418); experiment: Inhibition of RSK1 at 30 uM by microfluidic mobility shift assay; procedure, shortened: as §1
Ribosomal protein S6 kinase alpha-1 (Homo sapiens), sequence (Q15418 whole entry): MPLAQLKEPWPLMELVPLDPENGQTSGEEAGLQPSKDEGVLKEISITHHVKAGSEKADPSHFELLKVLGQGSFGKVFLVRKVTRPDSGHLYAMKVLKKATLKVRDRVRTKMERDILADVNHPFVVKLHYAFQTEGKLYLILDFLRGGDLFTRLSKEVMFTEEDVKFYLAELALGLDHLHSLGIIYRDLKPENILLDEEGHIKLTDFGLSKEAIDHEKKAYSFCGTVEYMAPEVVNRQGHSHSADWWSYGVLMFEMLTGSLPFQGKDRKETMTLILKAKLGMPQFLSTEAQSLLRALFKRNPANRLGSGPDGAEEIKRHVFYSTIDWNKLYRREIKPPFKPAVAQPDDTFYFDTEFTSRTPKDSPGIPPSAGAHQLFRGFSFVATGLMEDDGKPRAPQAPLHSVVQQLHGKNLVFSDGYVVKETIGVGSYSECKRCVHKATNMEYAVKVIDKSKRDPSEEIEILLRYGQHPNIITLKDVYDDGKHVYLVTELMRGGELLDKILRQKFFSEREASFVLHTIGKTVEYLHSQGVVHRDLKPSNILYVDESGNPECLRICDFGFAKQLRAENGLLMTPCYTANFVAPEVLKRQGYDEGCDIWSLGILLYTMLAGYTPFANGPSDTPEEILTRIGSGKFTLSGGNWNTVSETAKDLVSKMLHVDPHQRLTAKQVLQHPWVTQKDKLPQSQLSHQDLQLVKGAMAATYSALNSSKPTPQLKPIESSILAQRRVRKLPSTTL

[14] = target: RAC-beta serine/threonine-protein kinase (Homo sapiens) (UniProt P31751); experiment: Inhibition of AKT2 at 30 uM by microfluidic mobility shift assay; procedure, shortened: as §1
[15] = target: T3, Aurora kinase A (Homo sapiens) (UniProt O14965); experiment: Inhibition of AurA at 30 uM by microfluidic mobility shift assay; procedure, shortened: as §1
T3 sequence (whole entry): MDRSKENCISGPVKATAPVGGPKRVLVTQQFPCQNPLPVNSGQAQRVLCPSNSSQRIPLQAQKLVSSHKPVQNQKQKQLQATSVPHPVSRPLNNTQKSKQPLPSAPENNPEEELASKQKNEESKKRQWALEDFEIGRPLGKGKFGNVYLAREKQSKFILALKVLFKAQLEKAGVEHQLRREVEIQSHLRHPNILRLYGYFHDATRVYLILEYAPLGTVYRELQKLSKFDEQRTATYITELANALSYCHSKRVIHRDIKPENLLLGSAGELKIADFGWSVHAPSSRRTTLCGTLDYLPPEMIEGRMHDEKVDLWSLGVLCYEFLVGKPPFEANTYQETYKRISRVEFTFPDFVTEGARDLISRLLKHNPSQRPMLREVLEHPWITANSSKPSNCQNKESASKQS

[16] = target: Serine/threonine-protein kinase Chk2 (Homo sapiens, UniProt O96017); experiment: Inhibition of CHK2 at 30 uM by microfluidic mobility shift assay; procedure, shortened: as §1
Serine/threonine-protein kinase Chk2, sequence (O96017 whole entry): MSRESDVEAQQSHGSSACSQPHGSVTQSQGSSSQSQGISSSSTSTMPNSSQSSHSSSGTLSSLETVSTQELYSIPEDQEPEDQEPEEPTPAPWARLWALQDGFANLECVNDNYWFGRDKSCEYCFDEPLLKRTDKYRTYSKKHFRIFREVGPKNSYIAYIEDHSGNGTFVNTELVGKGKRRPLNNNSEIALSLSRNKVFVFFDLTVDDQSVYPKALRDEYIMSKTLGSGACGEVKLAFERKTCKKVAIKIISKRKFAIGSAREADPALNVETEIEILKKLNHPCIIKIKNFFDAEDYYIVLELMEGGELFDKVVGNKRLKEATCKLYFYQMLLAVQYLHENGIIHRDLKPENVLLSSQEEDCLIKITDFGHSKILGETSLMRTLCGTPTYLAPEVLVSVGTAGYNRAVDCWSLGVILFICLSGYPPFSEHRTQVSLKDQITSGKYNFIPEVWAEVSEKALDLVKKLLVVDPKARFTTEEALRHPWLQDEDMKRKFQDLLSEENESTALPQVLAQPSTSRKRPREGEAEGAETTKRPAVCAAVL

[17] = target: T4, Serine/threonine-protein kinase Chk1 (Homo sapiens) (UniProt O14757); experiment: Inhibition of CHK1 at 30 uM by microfluidic mobility shift assay; procedure, shortened: as §1
T4 sequence (whole entry): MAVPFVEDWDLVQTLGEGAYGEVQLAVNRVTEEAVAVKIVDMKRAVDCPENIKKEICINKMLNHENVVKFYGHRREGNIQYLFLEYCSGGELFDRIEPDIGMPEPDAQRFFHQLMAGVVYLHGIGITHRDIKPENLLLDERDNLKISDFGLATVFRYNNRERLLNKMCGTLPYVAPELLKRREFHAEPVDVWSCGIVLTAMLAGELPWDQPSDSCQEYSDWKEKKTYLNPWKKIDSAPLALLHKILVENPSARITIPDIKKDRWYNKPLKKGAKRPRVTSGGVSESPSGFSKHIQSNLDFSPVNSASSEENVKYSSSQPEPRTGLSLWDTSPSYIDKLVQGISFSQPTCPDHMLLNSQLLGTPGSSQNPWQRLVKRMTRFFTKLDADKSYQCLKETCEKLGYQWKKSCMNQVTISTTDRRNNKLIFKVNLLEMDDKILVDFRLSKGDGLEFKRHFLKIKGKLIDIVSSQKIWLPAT

[18] = target: Tyrosine-protein kinase Lyn (Homo sapiens, UniProt P07948); experiment: Inhibition of LYN at 30 uM by microfluidic mobility shift assay; procedure, shortened: as §1
Tyrosine-protein kinase Lyn, sequence (P07948 2-512 limits assumed): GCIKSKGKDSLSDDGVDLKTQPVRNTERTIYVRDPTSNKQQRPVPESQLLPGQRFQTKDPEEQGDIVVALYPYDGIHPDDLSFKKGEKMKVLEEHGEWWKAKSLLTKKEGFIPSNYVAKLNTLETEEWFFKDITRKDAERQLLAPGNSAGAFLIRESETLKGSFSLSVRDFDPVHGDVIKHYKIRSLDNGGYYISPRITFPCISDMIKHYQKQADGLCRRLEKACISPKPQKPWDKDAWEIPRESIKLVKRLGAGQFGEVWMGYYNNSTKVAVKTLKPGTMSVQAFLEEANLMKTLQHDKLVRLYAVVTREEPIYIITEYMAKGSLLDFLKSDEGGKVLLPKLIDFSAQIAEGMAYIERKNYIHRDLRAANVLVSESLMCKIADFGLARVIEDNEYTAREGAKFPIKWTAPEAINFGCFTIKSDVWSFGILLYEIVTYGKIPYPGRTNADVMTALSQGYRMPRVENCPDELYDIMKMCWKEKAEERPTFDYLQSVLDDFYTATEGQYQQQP

[19] = target: Proto-oncogene tyrosine-protein kinase Src (Homo sapiens, UniProt P12931); experiment: Inhibition of SRC at 30 uM by microfluidic mobility shift assay; procedure, shortened: as §1
Proto-oncogene tyrosine-protein kinase Src, sequence (P12931 2-536 limits assumed): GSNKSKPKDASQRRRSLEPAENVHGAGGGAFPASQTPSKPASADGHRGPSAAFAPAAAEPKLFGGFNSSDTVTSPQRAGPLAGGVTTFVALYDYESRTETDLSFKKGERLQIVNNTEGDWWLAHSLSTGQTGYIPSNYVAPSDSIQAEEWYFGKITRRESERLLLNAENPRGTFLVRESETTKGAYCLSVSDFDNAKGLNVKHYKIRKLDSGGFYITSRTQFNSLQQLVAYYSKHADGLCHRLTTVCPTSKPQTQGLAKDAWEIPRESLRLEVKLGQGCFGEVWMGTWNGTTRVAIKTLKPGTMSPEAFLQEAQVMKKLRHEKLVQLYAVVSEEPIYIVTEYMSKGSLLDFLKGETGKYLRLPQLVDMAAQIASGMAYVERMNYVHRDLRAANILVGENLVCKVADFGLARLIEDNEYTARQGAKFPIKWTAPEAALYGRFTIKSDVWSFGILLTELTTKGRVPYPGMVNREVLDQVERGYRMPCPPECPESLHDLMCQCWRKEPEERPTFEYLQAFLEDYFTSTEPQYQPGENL

[20] = target: Ribosomal protein S6 kinase alpha-5 (Homo sapiens) (UniProt O75582); experiment: Inhibition of MSK1 at 30 uM by microfluidic mobility shift assay; procedure, shortened: as §1
[21] = target: Tyrosine-protein kinase Fyn (Homo sapiens, UniProt P06241); experiment: Inhibition of FYN at 30 uM by microfluidic mobility shift assay; procedure, shortened: as §1

Glycogen synthase kinase-3 beta (Homo sapiens), sequence (P49841 whole entry, looked up): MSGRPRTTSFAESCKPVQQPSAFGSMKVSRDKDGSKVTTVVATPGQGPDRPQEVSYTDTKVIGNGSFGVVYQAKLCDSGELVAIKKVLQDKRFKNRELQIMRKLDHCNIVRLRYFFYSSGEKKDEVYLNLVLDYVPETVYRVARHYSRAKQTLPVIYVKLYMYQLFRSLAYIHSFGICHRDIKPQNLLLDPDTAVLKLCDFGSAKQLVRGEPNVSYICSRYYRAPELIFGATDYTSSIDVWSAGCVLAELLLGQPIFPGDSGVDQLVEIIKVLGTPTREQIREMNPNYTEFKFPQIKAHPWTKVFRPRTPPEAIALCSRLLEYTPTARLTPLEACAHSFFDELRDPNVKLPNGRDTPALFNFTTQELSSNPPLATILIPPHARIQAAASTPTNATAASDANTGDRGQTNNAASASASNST

Structure (SMILES): Nc1n[nH]c2cc(-c3cccs3)[nH]c(=O)c12
- inhibition [1]: 89%
- inhibition [2]: 4%
- inhibition [3]: 21%
- inhibition [4]: 63%
- inhibition [5]: 15%
- inhibition [6]: 58%
- inhibition [7]: 79%
- inhibition [8]: 6%
- inhibition [9]: 15%
- inhibition [10]: 58%
- inhibition [11]: 12%
- inhibition [12]: 5%
- inhibition [13]: 35%
- inhibition [14]: 5%
- inhibition [15]: 67%
- inhibition [16]: 59%
- inhibition [17]: 44%
- inhibition [18]: 63%
- inhibition [19]: 74%
- inhibition [20]: 63%
- inhibition [21]: 69%

Structure (SMILES): Cc1cc2c(c(N)nn2C)c(N2CCOCC2)n1
- inhibition [1]: 8%
- inhibition [2]: -8%
- inhibition [3]: 3%
- inhibition [4]: 15%
- inhibition [5]: -1%
- inhibition [6]: -2%
- inhibition [7]: -2%
- inhibition [8]: 2%
- inhibition [9]: 4%
- inhibition [10]: 10%
- inhibition [11]: 5%
- inhibition [12]: -4%
- inhibition [13]: 1%
- inhibition [14]: 12%
- inhibition [15]: 17%
- inhibition [16]: 3%
- inhibition [17]: -5%
- inhibition [18]: 17%
- inhibition [19]: 7%
- inhibition [20]: 4%
- inhibition [21]: 9%

Structure (SMILES): Nc1n[nH]c2cc(CC3CCNCC3)[nH]c(=O)c12
- inhibition [1]: 4%
- inhibition [2]: 13%
- inhibition [3]: 1%
- inhibition [4]: 7%
- inhibition [5]: -2%
- inhibition [6]: 35%
- inhibition [7]: 71%
- inhibition [8]: 3%
- inhibition [9]: 4%
- inhibition [10]: 4%
- inhibition [11]: 3%
- inhibition [12]: -6%
- inhibition [13]: 11%
- inhibition [14]: 6%
- inhibition [15]: 5%
- inhibition [16]: 7%
- inhibition [17]: 16%
- inhibition [18]: -1%
- inhibition [19]: 4%
- inhibition [20]: 62%
- inhibition [21]: -3%

Structure (SMILES): Cc1cc2c(cn1)c(N)nn2C
- inhibition [1]: 6%
- inhibition [2]: 0%
- inhibition [3]: -3%
- inhibition [4]: 2%
- inhibition [5]: 2%
- inhibition [6]: -2%
- inhibition [7]: 1%
- inhibition [8]: 2%
- inhibition [9]: 6%
- inhibition [10]: 4%
- inhibition [11]: 9%
- inhibition [12]: -3%
- inhibition [13]: 1%
- inhibition [14]: -2%
- inhibition [15]: 3%
- inhibition [16]: 3%
- inhibition [17]: 10%
- inhibition [18]: 1%
- inhibition [19]: 3%
- inhibition [20]: -2%
- inhibition [21]: 2%

Structure (SMILES): COCCNc1nc(C)cc2nn(-c3ccccc3)c(N)c12
- inhibition [1]: 10%
- inhibition [2]: 3%
- inhibition [3]: 1%
- inhibition [4]: 4%
- inhibition [5]: -1%
- inhibition [6]: 3%
- inhibition [7]: 1%
- inhibition [8]: 3%
- inhibition [9]: 3%
- inhibition [10]: 0%
- inhibition [11]: 2%
- inhibition [12]: -1%
- inhibition [13]: 2%
- inhibition [14]: 2%
- inhibition [15]: 32%
- inhibition [16]: 4%
- inhibition [17]: 0%
- inhibition [18]: 6%
- inhibition [19]: 2%
- inhibition [20]: 3%
- inhibition [21]: -3%

Structure (SMILES): Cc1cc2nc(-c3ccccc3)nc(N)c2c(=O)[nH]1
- inhibition [1]: 86%
- inhibition [2]: 7%
- inhibition [3]: 5%
- inhibition [4]: 39%
- inhibition [5]: 11%
- inhibition [6]: 22%
- inhibition [7]: 50%
- inhibition [8]: 7%
- inhibition [9]: 10%
- inhibition [10]: 45%
- inhibition [11]: 5%
- inhibition [12]: 5%
- inhibition [13]: 14%
- inhibition [14]: 2%
- inhibition [15]: 34%
- inhibition [16]: 4%
- inhibition [17]: 3%
- inhibition [18]: 23%
- inhibition [19]: 40%
- inhibition [20]: 15%
- inhibition [21]: 32%
